Values after ≈ are worked out from the molar mass of the structure shown.
Legend:
[1] = target: T1, Coagulation factor XII (Homo sapiens) (UniProt P00748); assay: Inhibition of human factor 12a using S-2302 as substrate assessed as para-nitroaniline release at 50 uM preincubated for 10 mins followed by substrate addition measured after 30 mins by HPLC-UV analysis
T1 sequence (whole entry): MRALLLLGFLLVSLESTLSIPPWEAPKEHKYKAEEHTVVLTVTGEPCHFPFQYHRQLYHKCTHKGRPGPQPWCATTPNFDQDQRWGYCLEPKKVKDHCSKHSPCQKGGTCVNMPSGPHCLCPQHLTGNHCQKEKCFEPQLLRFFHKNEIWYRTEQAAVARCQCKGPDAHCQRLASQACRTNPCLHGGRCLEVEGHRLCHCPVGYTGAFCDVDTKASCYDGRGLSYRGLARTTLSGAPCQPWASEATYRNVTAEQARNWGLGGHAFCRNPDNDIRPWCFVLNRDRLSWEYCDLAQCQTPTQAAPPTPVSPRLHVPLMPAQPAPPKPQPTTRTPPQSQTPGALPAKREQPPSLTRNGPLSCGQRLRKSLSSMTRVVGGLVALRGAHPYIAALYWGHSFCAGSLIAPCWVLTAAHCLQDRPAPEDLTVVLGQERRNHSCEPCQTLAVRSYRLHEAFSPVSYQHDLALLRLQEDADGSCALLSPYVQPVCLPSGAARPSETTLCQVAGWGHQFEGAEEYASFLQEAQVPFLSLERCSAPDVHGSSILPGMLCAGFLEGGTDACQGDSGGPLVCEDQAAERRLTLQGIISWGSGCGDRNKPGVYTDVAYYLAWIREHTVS
How it was run: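 Human FXIIa 145 nM in 0.5 mM Tris-Imidazole, 0.15 M NaCl, pH 7.9, preincubated 10 min at 25 C with compound (DMSO). S-2302 (2.5 mM) added and hydrolysis run 30 min, then stopped with 10% acetic acid. Wells diluted 1:1 in acetonitrile. Released p-NA quantified by C18 HPLC-UV at 375 nm (AUC). % inhibition = [1-(AUCdrug/AUCvehicle)]*100.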

[2] = Solubility of compound at pH 6.5; format: physicochemical; conditions: buffer
[3] = target: Prothrombin (Homo sapiens) (UniProt P00734); assay: Inhibition of human thrombin using S-2238 as substrate at 100 uM preincubated for 10 mins followed by substrate addition measured for 5 mins by microplate reader analysis
How it was run: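 Compound (DMSO) preincubated 10 min at 25 C, then S-2238 (2.5 mM). OD405 monitored continuously for 5 min. Slope-based % inhibition against vehicle control.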

[4] = target: Coagulation factor X (Homo sapiens) (UniProt P00742); assay: Inhibition of human factor 10a using S-2765 as substrate at 100 uM preincubated for 10 mins followed by substrate addition measured for 5 mins by microplate reader analysis
Sequence of Coagulation factor X (Homo sapiens) (P00742 41-179 limits assumed): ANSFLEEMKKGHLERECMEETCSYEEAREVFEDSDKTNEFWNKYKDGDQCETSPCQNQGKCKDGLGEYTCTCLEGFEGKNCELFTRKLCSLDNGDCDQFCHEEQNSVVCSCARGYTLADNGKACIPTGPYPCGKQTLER
Sequence of Coagulation factor X (Homo sapiens) (P00742 235-488 limits assumed): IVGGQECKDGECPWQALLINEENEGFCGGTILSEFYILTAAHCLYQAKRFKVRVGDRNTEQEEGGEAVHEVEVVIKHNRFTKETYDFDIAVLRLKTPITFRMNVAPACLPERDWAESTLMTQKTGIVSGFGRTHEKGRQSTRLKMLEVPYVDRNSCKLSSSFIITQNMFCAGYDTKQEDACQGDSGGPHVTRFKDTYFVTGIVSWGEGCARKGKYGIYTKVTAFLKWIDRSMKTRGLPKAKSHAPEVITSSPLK
How it was run: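 Compound added from DMSO and held with enzyme 10 min at 25 C. S-2765 (1 mM) then added and OD405 followed continuously for 5 min. % inhibition = [1-(slope inhibitor/slope vehicle)]*100.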

[5] = target: Plasma kallikrein (Homo sapiens) (UniProt P03952); assay: Inhibition of human plasma kallikrein using S-2302 as substrate at 100 uM preincubated for 10 mins followed by substrate addition measured for 5 mins by microplate reader analysis; format: cell-free
Sequence of Plasma kallikrein (Homo sapiens) (P03952 20-390 limits assumed): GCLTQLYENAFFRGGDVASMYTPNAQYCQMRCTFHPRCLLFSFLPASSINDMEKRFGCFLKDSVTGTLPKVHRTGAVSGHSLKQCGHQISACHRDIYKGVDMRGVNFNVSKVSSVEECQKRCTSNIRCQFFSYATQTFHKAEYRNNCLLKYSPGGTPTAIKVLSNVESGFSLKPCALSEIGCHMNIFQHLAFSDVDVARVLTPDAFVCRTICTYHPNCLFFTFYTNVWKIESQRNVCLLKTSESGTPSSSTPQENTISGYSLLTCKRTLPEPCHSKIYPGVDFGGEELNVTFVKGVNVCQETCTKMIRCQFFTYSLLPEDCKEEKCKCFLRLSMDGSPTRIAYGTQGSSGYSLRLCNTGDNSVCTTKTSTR
Sequence of Plasma kallikrein (Homo sapiens) (P03952 391-638 limits assumed): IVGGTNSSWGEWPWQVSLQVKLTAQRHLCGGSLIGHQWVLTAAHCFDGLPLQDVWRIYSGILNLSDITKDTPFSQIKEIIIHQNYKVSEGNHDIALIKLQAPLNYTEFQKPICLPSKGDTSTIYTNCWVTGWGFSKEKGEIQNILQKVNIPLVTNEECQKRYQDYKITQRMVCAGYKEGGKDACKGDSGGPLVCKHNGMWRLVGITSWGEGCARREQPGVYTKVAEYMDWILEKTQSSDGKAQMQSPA
How it was run: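 Human plasma kallikrein 50 nM in 0.05 M Tris-HCl, 0.5 mM EDTA, 0.05% Tween 20, 0.15 M NaCl, pH 7.4. 10 min preincubation with compound at 25 C, then S-2302 (4 mM). OD405 read continuously for 5 min. % inhibition = [1-(slope inhibitor/slope vehicle)]*100.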

Coagulation factor XII = target: T2, Coagulation factor XII (Homo sapiens, UniProt P00748); assay: Inhibition of human factor 12a using S-2302 as substrate assessed as para-nitroaniline release preincubated for 10 mins followed by substrate addition measured after 30 mins by HPLC-UV analysis
T2 sequence (P00748 whole entry): T1 sequence (whole entry)
How it was run: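 FXIIa IC50 assay. Human enzyme 145 nM in Tris-Imidazole/NaCl buffer, pH 7.9, 10 min at 25 C with compound, then S-2302 (2.5 mM) for 30 min and acetic acid stop. p-NA AUC measured by HPLC-UV at 375 nm. Nine concentrations from 100 nM upward, in duplicate. Sigmoid fit of % inhibition vs log concentration by non-linear regression; values reported as mean with 95% CI.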

[6] = target: T3, Coagulation factor VII (Homo sapiens) (UniProt P08709); assay: Inhibition of human factor 7a using chromozymt-PA as substrate at 100 uM preincubated for 10 mins followed by substrate addition measured for 10 mins by microplate reader analysis
T3 sequence (whole entry): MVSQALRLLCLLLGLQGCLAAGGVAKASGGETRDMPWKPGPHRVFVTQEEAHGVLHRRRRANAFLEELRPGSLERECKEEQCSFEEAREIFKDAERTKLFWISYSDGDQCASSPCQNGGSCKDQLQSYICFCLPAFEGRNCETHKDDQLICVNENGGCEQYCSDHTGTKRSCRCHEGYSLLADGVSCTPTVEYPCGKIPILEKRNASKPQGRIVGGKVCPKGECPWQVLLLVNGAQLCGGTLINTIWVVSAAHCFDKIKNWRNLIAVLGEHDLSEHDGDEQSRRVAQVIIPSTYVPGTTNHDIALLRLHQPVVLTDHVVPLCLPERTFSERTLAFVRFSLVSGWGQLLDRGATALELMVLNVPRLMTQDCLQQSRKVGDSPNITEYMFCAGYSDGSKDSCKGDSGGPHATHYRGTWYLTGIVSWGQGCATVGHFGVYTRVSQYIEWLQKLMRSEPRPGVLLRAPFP
How it was run: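 Compound preincubated 10 min at 25 C. Chromozym t-PA (5 mM) added and OD405 monitored continuously for 10 min. Inhibition from slope ratio against vehicle.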

| SMILES | inhibition [1] | solubility [2] | inhibition [3] | inhibition [4] | inhibition [5] | IC50 (Coagulation factor XII) | inhibition [6] |
| --- | --- | --- | --- | --- | --- | --- | --- |
| CN(C)CCNC(=O)c1cc2cc(Br)cc(Br)c2oc1=O | 30% | 3000 µg/mL (≈ 7180 µM) | – | – | – | – | – |
| O=C(Nc1ccccc1)c1cc2cc(CN3CCCC3)ccc2oc1=O | 21% | 3400 µg/mL (≈ 9760 µM) | – | – | – | – | – |
| O=C(NCCN1CCOCC1)c1cc2cc(Br)cc(Br)c2oc1=O | 14% | 500 µg/mL (≈ 1090 µM) | – | – | – | – | – |
| O=C(Nc1ccccc1)c1cc2cc(CN3CCCCC3)ccc2oc1=O | 28% | 700 µg/mL (≈ 1930 µM) | – | – | – | – | – |
| CN(C)CCNC(=O)c1cc2cc(Cl)cc(Cl)c2oc1=O | 29% | 2200 µg/mL (≈ 6680 µM) | – | – | – | – | – |
| O=C(NCCN1CCOCC1)c1cc2cc(Cl)cc(Cl)c2oc1=O | 20% | 400 µg/mL (≈ 1080 µM) | – | – | – | – | – |
| CCN(CC)Cc1ccc2oc(=O)c(C(=O)Nc3ccccc3)cc2c1 | 14% | 2900 µg/mL (≈ 8280 µM) | – | – | – | – | – |
| O=C(Nc1ccccc1)c1cc2cc(CN3CCOCC3)ccc2oc1=O | 18% | 48 µg/mL (≈ 132 µM) | – | – | – | – | – |

The remaining lines, values ahead:

| inhibition [1] | solubility [2] | inhibition [3] | inhibition [4] | inhibition [5] | IC50 (Coagulation factor XII) | inhibition [6] | SMILES |
| --- | --- | --- | --- | --- | --- | --- | --- |
| 14% | 52 µg/mL (≈ 176 µM) | – | – | – | – | – | O=C(Nc1ccccc1)c1cc2cc(CO)ccc2oc1=O |
| 26% | 9900 µg/mL | – | – | – | – | – | Cl.NCc1ccc2oc(=O)c(C(=O)Nc3ccccc3)cc2c1 |
| 99% | 0.71 µg/mL (≈ 1.8 µM) | < 10% | < 10% | < 10% | 7 µM | < 10% | O=C(Nc1ccccc1O)c1cc2cc(Cl)cc(Br)c2oc1=O |
| 17% | 400 µg/mL (≈ 962 µM) | – | – | – | – | – | O=C(NCCN1CCOCC1)c1cc2cc(Cl)cc(Br)c2oc1=O |
| 90% | 1.4 µg/mL (≈ 3.55 µM) | < 10% | < 10% | < 10% | 34 µM | < 10% | O=C(Nc1cccc(O)c1)c1cc2cc(Cl)cc(Br)c2oc1=O |
| 90% | 0.59 µg/mL (≈ 1.56 µM) | < 10% | < 10% | < 10% | 16 µM | < 10% | O=C(Nc1ccccc1)c1cc2cc(Cl)cc(Br)c2oc1=O |
| 23% | 61900 µg/mL | – | – | – | – | – | NCCNC(=O)c1cc2cc(Cl)cc(Br)c2oc1=O.O=C(O)C(F)(F)F |
| 99% | 0.11 µg/mL (≈ 0.256 µM) | < 10% | < 10% | < 10% | 8 µM | < 10% | O=C(Nc1ccc(Cl)cc1O)c1cc2cc(Cl)cc(Br)c2oc1=O |
| 75% | 36 µg/mL (≈ 78.8 µM) | – | – | – | – | – | O=C(O)c1cc(Cl)ccc1NC(=O)c1cc2cc(Cl)cc(Br)c2oc1=O |
| 99% | 0.1 µg/mL (≈ 0.233 µM) | < 10% | < 10% | < 10% | 5 µM | < 10% | O=C(Nc1cc(Cl)ccc1O)c1cc2cc(Cl)cc(Br)c2oc1=O |
| 90% | 1.5 µg/mL (≈ 3.8 µM) | < 10% | < 10% | < 10% | 41 µM | < 10% | O=C(Nc1ccc(O)cc1)c1cc2cc(Cl)cc(Br)c2oc1=O |
| 26% | 2400 µg/mL (≈ 6420 µM) | – | – | – | – | – | CN(C)CCNC(=O)c1cc2cc(Cl)cc(Br)c2oc1=O |

— ChEMBL document CHEMBL3763081, “Synthesis, evaluation and structure-activity relationship of new 3-carboxamide coumarins as FXIIa inhibitors” (Eur J Med Chem, 2016)
